# Assay results published in ChEMBL document CHEMBL3091449, “Synthesis and antimicrobial profile of N-substituted imidazolium oximes and their monoquaternary salts against multidrug resistant bacteria” (2013).
# Key:
# Format in all cases: functional
# [1] = tested on: Enterobacter cloacae; experiment: Antibacterial activity against TEM-1/CTX-M-15 expressing Enterobacter cloacae isolate 62 after 18 to 24 hrs by two-fold broth microdilution assay
# [2] = tested on: Staphylococcus aureus; experiment: Antibacterial activity against Staphylococcus aureus ATCC 25923 assessed as diameter of zone of inhibition at 250 ug/disc after 24 hrs by disc diffusion method; settings: ATCC 25923, 24 h, read-out: DIZ
# In short: (§1)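 Bacteria were grown overnight at 37 °C in TSB to about 10^6 cfu/mL, and 100 µL was spread on Mueller Hinton agar. Sterile 6 mm discs were each loaded with 25 µL of a 10 mg/mL stock in 96% ethanol, giving 250 µg/disc. Ethanol served as the negative control. Plates were incubated 24 h at 37 °C. Inhibition zone diameter was measured including the disc, in triplicate, as mean ± SE.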
# [3] = tested on: Aeromonas hydrophila; experiment: Antibacterial activity against Aeromonas hydrophila FNSST 014 assessed as diameter of zone of inhibition at 250 ug/disc after 24 hrs by disc diffusion method; settings: FNSST 014, 24 h, read-out: DIZ; in short: as §1
# [4] = tested on: Kluyvera intermedia; experiment: Antibacterial activity against TEM-1/SHV-12/[…] expressing Enterobacter intermedius isolate 243 after 18 to 24 hrs by two-fold broth microdilution assay
# In short: (§2)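 CLSI two-fold broth microdilution was used. Compounds were dissolved in DMSO, brought to 10 mg/mL in medium, then serially diluted in Mueller Hinton broth over 400–0.09 µg/mL. Overnight MHB cultures were diluted to 10^6 CFU/mL, and 10 µL was added per well. Plates were incubated 18–24 h at 37 °C, then 0.2 mg/mL INT was added for 30 min at 37 °C. MIC was the lowest concentration with no visible growth or pink colour, triplicate.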
# [5] = tested on: Aeromonas hydrophila; experiment: Antibacterial activity against Aeromonas hydrophila FNSST 014 after 18 to 24 hrs by two-fold broth microdilution assay; in short: as §2
# [6] = tested on: Pseudomonas aeruginosa; experiment: Ratio of imipenem MIC to compound MIC for Pseudomonas aeruginosa isolate 197
# [7] = tested on: Aeromonas caviae; experiment: Antibacterial activity against TEM-1/CTX-M-15 expressing Aeromonas caviae isolate 260 after 18 to 24 hrs by two-fold broth microdilution assay; in short: as §2
# [8] = tested on: Clostridium perfringens; experiment: Antibacterial activity against Clostridium perfringens FNSST 4999 after 18 to 24 hrs by two-fold broth microdilution assay
# In short: (§3)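 CLSI two-fold broth microdilution. Compounds dissolved in DMSO, 10 mg/mL stock, serially diluted to 400–0.09 µg/mL in Mueller Hinton broth. Wells inoculated with 10^6 CFU/mL bacteria and incubated 18–24 h at 37 °C. 0.2 mg/mL INT added for 30 min. MIC taken as the lowest concentration with no visible growth or pink colour. Triplicate.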
# [9] = tested on: Enterococcus faecalis; experiment: Antibacterial activity against Enterococcus faecalis ATCC 29212 assessed as diameter of zone of inhibition at 250 ug/disc after 24 hrs by disc diffusion method; settings: ATCC 29212, 24 h, read-out: DIZ; in short: as §1
# [10] = tested on: Pseudomonas aeruginosa; experiment: Ratio of gentamicin MIC to compound MIC for Pseudomonas aeruginosa FNSST 982
# [11] = tested on: Escherichia coli; experiment: Antibacterial activity against […] expressing Escherichia coli isolate 235 after 18 to 24 hrs by two-fold broth microdilution assay; in short: as §3
# [12] = tested on: Pseudomonas aeruginosa; experiment: Antibacterial activity against GIM-1 expressing Pseudomonas aeruginosa isolate 197 after 18 to 24 hrs by two-fold broth microdilution assay; in short: as §2
# [13] = tested on: Escherichia coli; experiment: Antibacterial activity against Escherichia coli FNSST 982 after 18 to 24 hrs by two-fold broth microdilution assay; in short: as §2
# [14] = tested on: Bacillus cereus; experiment: Antibacterial activity against Bacillus cereus ATCC 11778 assessed as diameter of zone of inhibition at 250 ug/disc after 24 hrs by disc diffusion method; settings: ATCC 11778, 24 h, read-out: DIZ; in short: as §1
# [15] = tested on: Escherichia coli; experiment: Antibacterial activity against […] expressing Escherichia coli isolate 4024 after 18 to 24 hrs by two-fold broth microdilution assay; in short: as §3
# [16] = tested on: Escherichia coli; experiment: Ratio of gentamicin MIC to compound MIC for Escherichia coli FNSST 982
# [17] = tested on: Enterobacter cloacae; experiment: Antibacterial activity against CTX-15 expressing Enterobacter cloacae isolate 51 after 18 to 24 hrs by two-fold broth microdilution assay
# [18] = tested on: Pseudomonas aeruginosa; experiment: Antibacterial activity against Pseudomonas aeruginosa FNSST 982 assessed as diameter of zone of inhibition at 250 ug/disc after 24 hrs by disc diffusion method; settings: FNSST 982, 24 h, read-out: DIZ; in short: as §1
# [19] = tested on: Pseudomonas aeruginosa; experiment: Antibacterial activity against Pseudomonas aeruginosa FNSST 982 after 18 to 24 hrs by two-fold broth microdilution assay; in short: as §2
# [20] = tested on: Escherichia coli; experiment: Antibacterial activity against Escherichia coli FNSST 982 assessed as diameter of zone of inhibition at 250 ug/disc after 24 hrs by disc diffusion method; settings: FNSST 982, 24 h, read-out: DIZ; in short: as §1
# [21] = tested on: Acinetobacter baumannii; experiment: Ratio of meropenem MIC to compound MIC for Acinetobacter baumannii isolate 170
# [22] = tested on: Bacillus cereus; experiment: Antibacterial activity against Bacillus cereus ATCC 11778 after 18 to 24 hrs by two-fold broth microdilution assay; in short: as §2
# [23] = tested on: Staphylococcus aureus; experiment: Antibacterial activity against Staphylococcus aureus ATCC 25923 after 18 to 24 hrs by two-fold broth microdilution assay; in short: as §2
# [24] = tested on: Klebsiella pneumoniae; experiment: Antibacterial activity against Klebsiella pneumoniae FNSST 011 after 18 to 24 hrs by two-fold broth microdilution assay; in short: as §2
# [25] = tested on: Pseudomonas aeruginosa; experiment: Ratio of meropenem MIC to compound MIC for Pseudomonas aeruginosa isolate 197
# [26] = tested on: Clostridium perfringens; experiment: Antibacterial activity against Clostridium perfringens FNSST 4999 assessed as diameter of zone of inhibition at 250 ug/disc after 24 hrs by disc diffusion method; settings: FNSST 4999, 24 h, read-out: DIZ
# In short: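 Disc diffusion per CLSI: 100 µL of 10^6 cfu/mL bacterial suspension spread on Mueller Hinton agar. 6 mm discs loaded with 25 µL of 10 mg/mL compound stock in 96% ethanol (250 µg/disc); ethanol as negative control. Incubated 24 h at 37 °C. Inhibition zone diameter measured in mm including the disc, triplicate, reported as mean ± SE.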
# [27] = tested on: Stenotrophomonas maltophilia; experiment: Antibacterial activity against […] expressing Stenotrophomonas maltophilia isolate 125 after 18 to 24 hrs by two-fold broth microdilution assay; in short: as §2
# [28] = tested on: Acinetobacter baumannii; experiment: Ratio of imipenem MIC to compound MIC for Acinetobacter baumannii isolate 170
# [29] = tested on: Aspergillus fumigatus; experiment: Antifungal activity against Aspergillus fumigatus FNSST 3833 assessed as diameter of zone of inhibition at 250 ug/disc after 72 hrs by disc diffusion method; settings: FNSST 3833, 72 h, read-out: DIZ
# In short: (§4)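 Fungi were grown overnight at 30 °C in Sabouraud dextrose broth to 10^4 cfu/mL, and 100 µL was spread on Sabouraud dextrose agar. 6 mm discs carried 250 µg (25 µL of a 10 mg/mL stock in 96% ethanol), with ethanol as the negative control. Incubation was at 30 °C for 48 h (yeast) or 72 h (molds). Zone diameter was read including the disc, in triplicate, mean ± SE.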
# [30] = tested on: Aeromonas hydrophila; experiment: Ratio of gentamicin MIC to compound MIC for Aeromonas hydrophila FNSST 014
# [31] = tested on: Talaromyces funiculosus; experiment: Antifungal activity against Penicillium funiculosum FNSST 3724 assessed as diameter of zone of inhibition at 250 ug/disc after 72 hrs by disc diffusion method; settings: FNSST 3724, 72 h, read-out: DIZ; in short: as §4
# [32] = tested on: Candida albicans; experiment: Antifungal activity against Candida albicans ATCC 10231 assessed as diameter of zone of inhibition at 250 ug/disc after 48 hrs by disc diffusion method; settings: ATCC 10231, 48 h, read-out: DIZ; in short: as §4
# [33] = tested on: Escherichia coli; experiment: Antibacterial activity against TEM-1/SHV-12 expressing Escherichia coli isolate 237 after 18 to 24 hrs by two-fold broth microdilution assay; in short: as §3
# [34] = tested on: Klebsiella pneumoniae; experiment: Antibacterial activity against TEM-1/SHV-12 expressing Klebsiella pneumoniae isolate 303 after 18 to 24 hrs by two-fold broth microdilution assay; in short: as §2
# [35] = tested on: Acinetobacter baumannii; experiment: Antibacterial activity against SIM-1 expressing Acinetobacter baumannii isolate 170 after 18 to 24 hrs by two-fold broth microdilution assay; in short: as §3
# [36] = tested on: Aeromonas hydrophila; experiment: Antibacterial activity against TEM-1/SHV-12 expressing Aeromonas hydrophila isolate 268 after 18 to 24 hrs by two-fold broth microdilution assay; in short: as §2
# [37] = tested on: Klebsiella pneumoniae; experiment: Antibacterial activity against Klebsiella pneumoniae FNSST 011 assessed as diameter of zone of inhibition at 250 ug/disc after 24 hrs by disc diffusion method; settings: FNSST 011, 24 h, read-out: DIZ; in short: as §1
# [38] = tested on: Aeromonas caviae; experiment: Antibacterial activity against […] expressing Aeromonas caviae isolate 258 after 18 to 24 hrs by two-fold broth microdilution assay; in short: as §2
# [39] = tested on: Klebsiella pneumoniae; experiment: Ratio of gentamicin MIC to compound MIC for Klebsiella pneumoniae FNSST 011
# [40] = tested on: Enterobacter cloacae; experiment: Antibacterial activity against TEM-1/SHV-12 expressing Enterobacter cloacae isolate 306 after 18 to 24 hrs by two-fold broth microdilution assay
# [41] = tested on: Enterococcus faecalis; experiment: Antibacterial activity against Enterococcus faecalis ATCC 29212 after 18 to 24 hrs by two-fold broth microdilution assay; in short: as §2
structure (smiles),measurement,setting,value
O/N=C/c1n(Cc2ccccc2)cc[n+]1-c1ccc(F)cc1.[Br-],MIC,[1],6.25 µg/mL
same,zone of inhibition at 250 µg/disc,[2],19.9 mm
same,zone of inhibition at 250 µg/disc,[3],16.5 mm
same,MIC,[4],6.25 µg/mL
same,MIC,[5],12.5 µg/mL
same,Ratio,[6],20
same,MIC,[7],12.5 µg/mL
same,MIC,[8],25 µg/mL
same,zone of inhibition at 250 µg/disc,[9],19.6 mm
same,Ratio,[10],2.5
same,MIC,[11],6.25 µg/mL
same,MIC,[12],0.39 µg/mL
same,MIC,[13],12.5 µg/mL
same,zone of inhibition at 250 µg/disc,[14],18.3 mm
same,MIC,[15],1.56 µg/mL
same,Ratio,[16],2.5
same,MIC,[17],6.25 µg/mL
same,zone of inhibition at 250 µg/disc,[18],15.9 mm
same,MIC,[19],25 µg/mL
same,zone of inhibition at 250 µg/disc,[20],15.3 mm
same,Ratio,[21],20
same,MIC,[22],6.25 µg/mL
same,MIC,[23],6.25 µg/mL
same,MIC,[24],1.56 µg/mL
same,Ratio,[25],20
same,zone of inhibition at 250 µg/disc,[26],11.4 mm
same,MIC,[27],12.5 µg/mL
same,Ratio,[28],20
same,zone of inhibition at 250 µg/disc,[29],19.4 mm
same,Ratio,[30],2.5
same,zone of inhibition at 250 µg/disc,[31],17.9 mm
same,zone of inhibition at 250 µg/disc,[32],21.9 mm
same,MIC,[33],3.12 µg/mL
same,MIC,[34],12.5 µg/mL
same,MIC,[35],0.78 µg/mL
same,MIC,[36],12.5 µg/mL
same,zone of inhibition at 250 µg/disc,[37],14.7 mm
same,MIC,[38],12.5 µg/mL
same,Ratio,[39],2.5
same,MIC,[40],6.25 µg/mL
same,MIC,[41],6.25 µg/mL
